In ChEMBL document CHEMBL1156315, “Discovery of a novel sulfonamide-pyrazolopiperidine series as potent and efficacious gamma-secretase inhibitors” (Bioorg Med Chem Lett, 2010):

How the values were obtained:
[1] = target: Gamma-secretase (Homo sapiens) (UniProt Q96BI3+Q9NZ42+Q8WW43+P49768+Q92542+P49810); assay: Inhibition of gamma-secretase-mediated APP cleavage in human SNC cells by ELISA; type: cell-based
Gamma-secretase [2] = assay: Inhibition of gamma-secretase-mediated notch cleavage in human SNC cells by ELISA; type: cell-based
[3] = (§1) Metabolic stability in human liver microsomes assessed as compound remaining after 30 mins in presence of 1 mM NADPH; type: ADME, Microsome; details: liver microsomes, read-out: Stability
Procedure, shortened: (§2)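 Liver microsomes (0.5 mg protein) in phosphate buffer with 1 mM NADPH, incubated 30 min at 37 °C; read-out is the percentage of parent compound remaining.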

Gamma-secretase [4] = assay: Inhibition of gamma-secretase-mediated APP cleavage in human IMR-32 cells assessed as amyloid beta40 level after 2 hrs by ELISA; type: cell-based
Gamma-secretase [5] = assay: Inhibition of gamma-secretase-mediated notch cleavage in human IMR-32 cells after 2 hrs by ELISA; type: cell-based
[6] = (§3) Metabolic stability in human liver microsomes assessed as compound remaining after 30 mins in presence of 1 mM UDPGA, 100 mM MgCl2 and 25 ug/ml alamethacin; type: ADME, Microsome; details: liver microsomes, read-out: Stability
Procedure, shortened: (§4)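 Glucuronidation conditions: liver microsomes (0.5 mg protein) in phosphate buffer with 1 mM UDPGA, 100 mM MgCl₂ and alamethacin, 30 min at 37 °C; the percentage of compound remaining is reported.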

Liver microsomes [7] = assay: as §3; type: ADME, Microsome; details: microsomes, 0.5 h; procedure, shortened: as §4
Liver microsomes [8] = assay: as §1; type: ADME, Microsome; details: microsomes, 0.5 h; procedure, shortened: as §2
[9] = Ratio of drug level in FVB mouse brain to plasma; type: ADME, cell-free
Procedure, shortened: (§5)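 Wild-type FVB mice received a single 5 mg/kg oral dose. Brain Aβ40 reduction and the brain/plasma compound ratio were determined 3 h post-dose.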

Mus musculus = assay: Neuroprotective activity in FVB mouse brain assessed as reduction in amyloid beta 40 level at 5 mg/kg, po after 3 hrs; type: functional; set-up: scale not given: the % may be the effect or the level left; procedure, shortened: as §5

Row | ED50 [1] [nM] | IC50 (Gamma-secretase [2]) [µM] | remaining at 0.5 h [3] [%] | IC50 (Gamma-secretase [4]) [nM] | IC50 (Gamma-secretase [5]) [nM] | remaining at 0.5 h [6] [%] | Stability (Liver microsomes [7]) [%] | Stability (Liver microsomes [8]) [%] | Kp [9] | SMILES | Activity (Mus musculus) [%]
1 | 3130 | > 40 | 84 | 557 | 8660 |  |  |  |  | O=S(=O)(c1ccc(Cl)cc1)N1CCc2n[nH]cc2C1CO (stereo not drawn) | 
2 |  |  |  | > 30000 |  |  |  |  |  | O=S(=O)(c1ccc(Cl)cc1)N1CCCCC1 | 
3 | 400 | > 40 | 67 | 536 | 10400 | 70 |  |  |  | O=S(=O)(c1ccc(Cl)cc1)N1Cc2c[nH]nc2CC1c1cncnc1 (stereo not drawn) | 
4 |  | 2.31 | 50 | 12 | 120 | 85 |  |  |  | O=S(=O)(c1ccc(Cl)cc1)N1CCc2[nH]ncc2C1c1cncnc1 (stereo not drawn) | 
5 | 137 | 10.3 | 1 | 10.2 | 204 | 1 |  |  |  | CCOC(=O)C1c2c[nH]nc2CCN1S(=O)(=O)c1ccc(Cl)cc1 (stereo not drawn) | 
6 | 1420 | > 40 | 8 | 431 | 5850 |  |  |  |  | CCOC(=O)C1Cc2n[nH]cc2CN1S(=O)(=O)c1ccc(Cl)cc1 (stereo not drawn) | 
7 | 55.3 | 6.51 | 5 | 7.7 | 598 | 8 |  |  |  | O=S(=O)(c1ccc(Cl)cc1)N1Cc2c[nH]nc2CC1c1ccccc1 (stereo not drawn) | 
8 |  | 6.85 |  | 62.6 |  |  | 1 | 0 |  | CC[C@H]1Cc2n[nH]cc2[C@@H](CC)N1S(=O)(=O)c1ccc(Cl)cc1.Cl | 
9 |  |  |  | 1000 |  |  |  |  |  | C[C@@H]1CCC[C@H](C)N1S(=O)(=O)c1ccc(Cl)cc1 | 
10 | 47.1 |  |  |  |  |  |  |  |  | O=S(=O)(c1ccc(Cl)cc1)N1CCc2n[nH]cc2C1c1cncnc1 (stereo not drawn) | 
11 | 16.7 | 1.57 | 10 | 3.7 | 75.5 | 31 |  |  |  | CC[C@H]1Cc2n[nH]cc2[C@@H](c2ccc(Cl)cc2)N1S(=O)(=O)c1ccc(Cl)cc1 (racemic) | 
12 | 182 | 15.5 | 4 | 22.4 | 126 | 25 |  |  |  | CC[C@@H]1c2c[nH]nc2C[C@H](c2ccc(Cl)cc2)N1S(=O)(=O)c1ccc(Cl)cc1 (racemic) | 
13 | 340 | 16.6 | 3 | 80.9 | 1550 |  |  |  |  | O=S(=O)(c1ccc(Cl)cc1)N1Cc2c[nH]nc2CC1Cc1ccccc1 (racemic) | 
14 | 5320 | > 40 | 15 | 350 | 8250 | 59 |  |  |  | CN(C)C(=O)OCC1c2c[nH]nc2CCN1S(=O)(=O)c1ccc(Cl)cc1 (racemic) | 
15 | 19 | 0.736 | 18 | 1.01 | 15.3 |  |  |  |  | CC[C@H]1Cc2n[nH]cc2CN1S(=O)(=O)c1ccc(Cl)cc1 (racemic) | 
16 |  |  |  | 8280 |  |  |  |  |  | CC1CCCCN1S(=O)(=O)c1ccc(Cl)cc1 (racemic) | 

Row | ED50 [1] [nM] | IC50 (Gamma-secretase [2]) [µM] | remaining at 0.5 h [3] [%] | IC50 (Gamma-secretase [4]) [nM] | IC50 (Gamma-secretase [5]) [nM] | remaining at 0.5 h [6] [%] | Stability (Liver microsomes [7]) [%] | Stability (Liver microsomes [8]) [%] | Kp [9] | SMILES | Activity (Mus musculus) [%]
17 |  |  |  | 2000 |  |  |  |  |  | CCC1CCCCN1S(=O)(=O)c1ccc(Cl)cc1 (racemic) | 
18 |  |  |  | 1700 |  |  |  |  |  | CCCC1CCCCN1S(=O)(=O)c1ccc(Cl)cc1 (racemic) | 
19 |  |  |  | 760 |  |  |  |  |  | O=S(=O)(c1ccc(Cl)cc1)N1CCCCC1c1ccccc1 (racemic) | 
20 | 86 | 6.76 | 5 | 16.1 | 87 |  |  |  |  | CC(C)C1Cc2n[nH]cc2CN1S(=O)(=O)c1ccc(Cl)cc1 (racemic) | 
21 | 1270 | 33.6 | 54 | 244 | 5750 | 8 |  |  |  | O=S(=O)(c1ccc(Cl)cc1)N1Cc2c[nH]nc2CC1c1nccs1 (racemic) | 
22 | 139 | 6.53 | 57 | 29.1 | 858 |  |  |  |  | O=S(=O)(c1ccc(Cl)cc1)N1CCc2n[nH]cc2C1c1nccs1 (racemic) | 
23 |  | 2.59 | 12 | 3.4 | 311 | 33 |  |  |  | O=S(=O)(c1ccc(Cl)cc1)N1Cc2cn[nH]c2CC1c1ccc(Cl)cc1 (racemic) | 
24 |  | 5.32 | 6 | 5.4 | 481 |  |  |  |  | O=S(=O)(c1ccc(Cl)cc1)N1Cc2cn[nH]c2CC1c1ccc(F)cc1 (racemic) | 
25 |  | 11.4 | 14 | 8.3 | 662 | 0 |  |  |  | O=S(=O)(c1ccc(Cl)cc1)N1Cc2cn[nH]c2CC1c1cccc(F)c1 (racemic) | 
26 | 60.1 | 14.1 | 3 | 9.7 | 776 | 0 |  |  |  | O=S(=O)(c1ccc(Cl)cc1)N1Cc2c[nH]nc2CC1c1cc(F)cc(F)c1 (racemic) | 
27 | 1.27 |  |  |  |  |  |  |  |  | CC[C@H]1Cc2n[nH]cc2[C@@H](CC)N1S(=O)(=O)c1ccc(Cl)cc1 (racemic) | 
28 | 17.5 |  |  |  |  |  |  |  |  | O=S(=O)(c1ccc(Cl)cc1)N1Cc2c[nH]nc2CC1c1ccc(Cl)cc1 (racemic) | 
29 | 28 |  |  |  |  |  |  |  |  | O=S(=O)(c1ccc(Cl)cc1)N1Cc2c[nH]nc2CC1c1ccc(F)cc1 (racemic) | 
30 | 47.1 |  |  |  |  |  |  |  |  | O=S(=O)(c1ccc(Cl)cc1)N1Cc2c[nH]nc2CC1c1cccc(F)c1 (racemic) | 
31 |  | 0.123 |  | 0.48 | 5 | 2 |  | 1 |  | CC[C@H]1Cc2n[nH]cc2[C@@H](CC)N1S(=O)(=O)c1ccc(Cl)cc1 (racemic) [ENT A] | 
32 |  | 0.07 |  | 0.35 | 5.8 |  | 1 |  | 0.8 | CC[C@H]1Cc2n[nH]cc2[C@@H](CC)N1S(=O)(=O)c1ccc(Cl)cc1 [ENT A] | 25
